In brackets after ≈: the same amount, converted by molar mass.
Assays:
Type in all cases: functional
Enterococcus faecalis = assay: In vitro minimum inhibitory concentration against Streptococcus faecalis ATCC 7080
Streptococcus pyogenes [1] = assay: In vivo effective dose given perorally to mice infected with Streptococcus pyogenes C 203; conditions: po
Method in brief: (§1)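 Mice (five per treatment group, five groups) infected intraperitoneally with about 10⁵ cells of Strep. pyogenes C 203, about 100× the LD50. ED50 (mg/kg) was calculated from the percentage of mice surviving at each dose on day 7.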

Streptococcus pneumoniae = assay: In vitro minimum inhibitory concentration against Streptococcus pneumoniae UC41
Staphylococcus aureus = assay: In vitro minimum inhibitory concentration against Staphylococcus aureus Tour
Streptococcus pyogenes [2] = assay: In vitro minimum inhibitory concentration against Streptococcus pyogenes C 203
[3] = test system: Staphylococcus epidermidis; assay: In vitro minimum inhibitory concentration against Staphylococcus epidermis ATCC 12228
Streptococcus pyogenes [4] = assay: Subcutaneously administration into mice infected with Streptococcus pyogenes C 203; conditions: sc; method in brief: as §1
Escherichia coli = assay: In vitro minimum inhibitory concentration against Escherichia coli SKF 12140
Proteus vulgaris = assay: In vitro minimum inhibitory concentration against Proteus vulgaris X 19 ATCC 881
[5] = test system: Staphylococcus haemolyticus; assay: In vitro minimum inhibitory concentration against Staphylococcus hemolyticus 602 cell line; conditions: strain 602

Structure (SMILES)	MIC (Enterococcus faecalis)	ED50 (Streptococcus pyogenes [1])	MIC (Streptococcus pneumoniae)	MIC (Staphylococcus aureus)	MIC (Streptococcus pyogenes [2])	MIC [3]	ED50 (Streptococcus pyogenes [4])	MIC (Escherichia coli)	MIC (Proteus vulgaris)	MIC [5]
CC(=O)N[C@@H]1[C@H](O[C@@H]2c3ccc(c(Cl)c3)Oc3cc4cc(c3O[C@@H]3O[C@@H](CO)[C@@H](O)[C@H](O)[C@@H]3NC(=O)CCCCCCC(C)C)Oc3ccc(cc3Cl)C[C@H]3NC(=O)[C@H](N)c5ccc(O)c(c5)Oc5cc(O)cc(c5)[C@H](NC3=O)C(=O)N[C@H]4C(=O)N[C@H]3C(=O)N[C@@H]2C(=O)N[C@H](C(=O)N(C)C)c2cc(O)cc(O[C@H]4O[C@H](CO)[C@@H](O)[C@@H](O)[C@@H]4O)c2-c2cc3ccc2O)O[C@@H](CO)[C@@H](O)[C@@H]1O	0.12 µg/mL (≈ 0.0629 µM)	139 mg/kg	0.06 µg/mL (≈ 0.0315 µM)	0.12 µg/mL (≈ 0.0629 µM)	0.06 µg/mL (≈ 0.0315 µM)	0.25 µg/mL (≈ 0.131 µM)	0.08 mg/kg			
CCOC(=O)CNC(=O)[C@H]1NC(=O)[C@H]2NC(=O)[C@H](NC(=O)[C@@H]3NC(=O)[C@H]4NC(=O)[C@@H](Cc5ccc(c(Cl)c5)Oc5cc3cc(c5O)Oc3ccc(cc3Cl)[C@H]2O[C@@H]2O[C@@H](CO)[C@@H](O)[C@H](O)[C@@H]2NC(C)=O)NC(=O)[C@H](N)c2ccc(O)c(c2)Oc2cc(O)cc4c2)c2ccc(O)c(c2)-c2c(O)cc(O)cc21	1 µg/mL (≈ 0.672 µM)		1 µg/mL (≈ 0.672 µM)	0.5 µg/mL (≈ 0.336 µM)	0.25 µg/mL (≈ 0.168 µM)	0.12 µg/mL (≈ 0.0807 µM)	5 mg/kg	128 µg/mL (≈ 86.1 µM)	> 128 µg/mL	
CC(=O)N[C@@H]1[C@H](O[C@@H]2c3ccc(c(Cl)c3)Oc3cc4cc(c3O[C@@H]3O[C@@H](CO)[C@@H](O)[C@H](O)[C@@H]3NC(=O)CCCCCCC(C)C)Oc3ccc(cc3Cl)C[C@H]3NC(=O)[C@H](N)c5ccc(O)c(c5)Oc5cc(O)cc(c5)[C@H](NC3=O)C(=O)N[C@H]4C(=O)N[C@H]3C(=O)N[C@@H]2C(=O)N[C@H](C(=O)NCC(=O)O)c2cc(O)cc(O[C@H]4O[C@H](CO)[C@@H](O)[C@@H](O)[C@@H]4O)c2-c2cc3ccc2O)O[C@@H](CO)[C@@H](O)[C@@H]1O	0.25 µg/mL (≈ 0.129 µM)	> 300 mg/kg	0.12 µg/mL (≈ 0.062 µM)	0.12 µg/mL (≈ 0.062 µM)	0.12 µg/mL (≈ 0.062 µM)	0.12 µg/mL (≈ 0.062 µM)	0.23 mg/kg			
CC(=O)N[C@@H]1[C@H](O[C@@H]2c3ccc(c(Cl)c3)Oc3cc4cc(c3O[C@@H]3O[C@@H](CO)[C@@H](O)[C@H](O)[C@@H]3NC(=O)CCCCCCC(C)C)Oc3ccc(cc3Cl)C[C@H]3NC(=O)[C@H](N)c5ccc(O)c(c5)Oc5cc(O)cc(c5)[C@H](NC3=O)C(=O)N[C@H]4C(=O)N[C@H]3C(=O)N[C@@H]2C(=O)N[C@H](C(=O)NCCN2CCCC2)c2cc(O)cc(O[C@H]4O[C@H](CO)[C@@H](O)[C@@H](O)[C@@H]4O)c2-c2cc3ccc2O)O[C@@H](CO)[C@@H](O)[C@@H]1O	0.12 µg/mL (≈ 0.0607 µM)	173 mg/kg	0.12 µg/mL (≈ 0.0607 µM)	0.12 µg/mL (≈ 0.0607 µM)	0.06 µg/mL (≈ 0.0304 µM)	0.12 µg/mL (≈ 0.0607 µM)	0.06 mg/kg			
CCCCN(CCCC)CCCNC(=O)[C@H]1NC(=O)[C@H]2NC(=O)[C@H](NC(=O)[C@@H]3NC(=O)[C@H]4NC(=O)[C@@H](Cc5ccc(c(Cl)c5)Oc5cc3cc(c5O[C@@H]3O[C@@H](CO)[C@@H](O)[C@H](O)[C@@H]3NC(=O)CCCCCCC(C)C)Oc3ccc(cc3Cl)[C@H]2O[C@@H]2O[C@@H](CO)[C@@H](O)[C@H](O)[C@@H]2NC(C)=O)NC(=O)[C@H](N)c2ccc(O)c(c2)Oc2cc(O)cc4c2)c2ccc(O)c(c2)-c2c(O[C@H]3O[C@H](CO)[C@@H](O)[C@@H](O)[C@@H]3O)cc(O)cc21	0.12 µg/mL (≈ 0.0586 µM)	300 mg/kg	0.06 µg/mL (≈ 0.0293 µM)	0.25 µg/mL (≈ 0.122 µM)	0.06 µg/mL (≈ 0.0293 µM)	0.06 µg/mL (≈ 0.0293 µM)	0.1 mg/kg			
CC(=O)N[C@@H]1[C@H](O[C@@H]2c3ccc(c(Cl)c3)Oc3cc4cc(c3O[C@@H]3O[C@@H](CO)[C@@H](O)[C@H](O)[C@@H]3NC(=O)CCCCCCC(C)C)Oc3ccc(cc3Cl)C[C@H]3NC(=O)[C@H](N)c5ccc(O)c(c5)Oc5cc(O)cc(c5)[C@H](NC3=O)C(=O)N[C@H]4C(=O)N[C@H]3C(=O)N[C@@H]2C(=O)N[C@H](C(=O)NC2CN4CCC2CC4)c2cc(O)cc(O[C@H]4O[C@H](CO)[C@@H](O)[C@@H](O)[C@@H]4O)c2-c2cc3ccc2O)O[C@@H](CO)[C@@H](O)[C@@H]1O (stereo partly drawn)	0.12 µg/mL (≈ 0.0604 µM)	173 mg/kg	0.06 µg/mL (≈ 0.0302 µM)	0.12 µg/mL (≈ 0.0604 µM)	0.06 µg/mL (≈ 0.0302 µM)	0.12 µg/mL (≈ 0.0604 µM)	0.07 mg/kg			
COC(=O)CNC(=O)[C@H]1NC(=O)[C@H]2NC(=O)[C@H](NC(=O)[C@@H]3NC(=O)[C@H]4NC(=O)[C@@H](Cc5ccc(c(Cl)c5)Oc5cc3cc(c5O)Oc3ccc(cc3Cl)[C@H]2O[C@@H]2O[C@@H](CO)[C@@H](O)[C@H](O)[C@@H]2NC(C)=O)NC(=O)[C@H](N)c2ccc(O)c(c2)Oc2cc(O)cc4c2)c2ccc(O)c(c2)-c2c(O)cc(O)cc21	0.5 µg/mL (≈ 0.339 µM)		2 µg/mL (≈ 1.36 µM)	0.25 µg/mL (≈ 0.17 µM)	0.25 µg/mL (≈ 0.17 µM)	0.06 µg/mL (≈ 0.0407 µM)	7 mg/kg	> 128 µg/mL	> 128 µg/mL	
CCCCC/C=C/CCC(=O)N[C@@H]1[C@H](Oc2c3cc4cc2Oc2ccc(cc2Cl)[C@@H](O[C@@H]2O[C@@H](CO)[C@@H](O)[C@H](O)[C@@H]2NC(C)=O)[C@@H]2NC(=O)[C@H](NC(=O)[C@@H]4NC(=O)[C@H]4NC(=O)[C@@H](Cc5ccc(c(Cl)c5)O3)NC(=O)[C@H](N)c3ccc(O)c(c3)Oc3cc(O)cc4c3)c3ccc(O)c(c3)-c3c(O[C@H]4O[C@H](CO)[C@@H](O)[C@@H](O)[C@@H]4O)cc(O)cc3[C@@H](C(=O)NC(CCC(=O)O)C(=O)O)NC2=O)O[C@@H](CO)[C@@H](O)[C@@H]1O (stereo partly drawn)	0.25 µg/mL (≈ 0.125 µM)		0.12 µg/mL (≈ 0.0598 µM)	0.5 µg/mL (≈ 0.249 µM)	0.06 µg/mL (≈ 0.0299 µM)	0.12 µg/mL (≈ 0.0598 µM)				4 µg/mL (≈ 1.99 µM)
CCN(CC)CCCNC(=O)[C@H]1NC(=O)[C@H]2NC(=O)[C@H](NC(=O)[C@@H]3NC(=O)[C@H]4NC(=O)[C@@H](Cc5ccc(c(Cl)c5)Oc5cc3cc(c5O)Oc3ccc(cc3Cl)[C@H]2O[C@@H]2O[C@@H](CO)[C@@H](O)[C@H](O)[C@@H]2NC(C)=O)NC(=O)[C@H](N)c2ccc(O)c(c2)Oc2cc(O)cc4c2)c2ccc(O)c(c2)-c2c(O)cc(O)cc21	0.25 µg/mL (≈ 0.165 µM)		0.5 µg/mL (≈ 0.33 µM)	0.12 µg/mL (≈ 0.0792 µM)	0.12 µg/mL (≈ 0.0792 µM)	0.06 µg/mL (≈ 0.0396 µM)	0.95 mg/kg	64 µg/mL (≈ 42.3 µM)	128 µg/mL (≈ 84.5 µM)	
CC(=O)NC1C(O[C@@H]2c3ccc(c(Cl)c3)Oc3cc4cc(c3O)Oc3ccc(cc3Cl)C[C@H]3NC(=O)[C@H](N)c5ccc(O)c(c5)Oc5cc(O)cc(c5)[C@H](NC3=O)C(=O)N[C@H]4C(=O)N[C@H]3C(=O)N[C@@H]2C(=O)N[C@H](C(=O)NCCN2CCCC2)c2cc(O)cc(O)c2-c2cc3ccc2O)OC(CO)C(O)C1O (stereo partly drawn)	0.5 µg/mL (≈ 0.334 µM)		0.25 µg/mL (≈ 0.167 µM)	0.12 µg/mL (≈ 0.0801 µM)	0.25 µg/mL (≈ 0.167 µM)	0.06 µg/mL (≈ 0.04 µM)	2.2 mg/kg	128 µg/mL (≈ 85.4 µM)	> 128 µg/mL	
